Bioassay records: PubChem, several laboratories
SR-BI HDL uptake = inhibitors of SR-BI mediated HDL lipid uptake, primary screen, ldlA[mSR-BI] cells, fluorescence, single point. Scavenger receptor class B member 1 (Mus musculus), Q61009. ldlA[mSR-BI] CHO cells, DiI-HDL uptake fluorescence, 3 h. inhibition, % at 12.5 µM. 320,000 compounds, 0.96% hits;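 active means mean replicate inhibition of at least 70% and a set share of replicates each scoring 70 or more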;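 further: 0% = median of neutral control wells and 100% = median of positive control wells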
Calb FLC = C. albicans growth inhibition with fluconazole, primary screen, CaCi-2 strain, Alamar Blue fluorescence; C. albicans CaCi-2 + fluconazole, 48 h; growth inhibition, % (test concentration not listed); 300,000 compounds, 0.57% hits;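 active means growth inhibition above about 58% in most replicates, limit read from the data, passing the limit was not always enough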;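 further: all wells also contain fluconazole at 8 µg/ml as a sub-toxic cotreatment; 0% = median of DMSO wells and 100% = median of geldanamycin control wells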
Insulin prom up = insulin promoter activators in MIN6 cells, imaging, high-content screening, mouse beta cells; MIN6 insulin promoter-GFP reporter; hits give high values; z-score at 5 µM; 190,000 compounds, 0.3% hits;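 active means z-score above 3 at 5 µM with at least 500 cells counted in the well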
beta cell repl = inducers of MIN6 beta-cell proliferation, primary screen, ATP luminescence, uHTS; MIN6 cells proliferation, ATPlite luminescence, 48 h; cells starved in 0.2% serum; 100% = growth in 10% serum; proliferation, % at 10 µM; 330,000 compounds, 0.29% hits; AID 2380, 2010;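 active means compounds whose signal lies at least 3.5 SD above the mean of all wells on their plate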;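 further: 0% = DMSO-treated cells in low-serum medium and 100% = 10% serum control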
HTR2A ag = mouse Htr2a agonists via beta-arrestin recruitment, primary screen, cell-based, luminescence; 5-hydroxytryptamine receptor 2A (Mus musculus), P35363; CHO-K1 mHTR2A beta-arrestin complementation; percent of 30 µM serotonin response; activation, % at 7.6 µM; 360,000 compounds, 0.66% hits;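 active means activation above a run cutoff, the mean activation of all tested compounds plus 3 SD, cut at about 14% in these data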;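 further: 0% = plate median of compound wells and 100% = 30 µM serotonin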
SR-BI uptake up = activators of SR-BI mediated DiI-HDL uptake, primary screen, ldlA[mSR-BI] CHO cells, DiI fluorescence. AID 504775, 2011. 3 h; 100 = double the neutral-control signal. 320,000 compounds, 0.096% hits. activation, % at 12.5 µM;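 active means mean replicate activation of at least 60% and every replicate at or above 60%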;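 further: 0% = median plate neutral-control signal and 100% = twice that signal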
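Material: SR-BI-overexpressing, LDLR-lacking CHO cells; schedule: compound exposure 3 h, 37 °C; reagent: DiI-labelled HDL at 10 µg/mL final; technique: bottom-read fluorescence, 550/595 nm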
OPRM1 ag = OPRM1 agonists via beta-arrestin recruitment, confirmation, counter-screen for mouse HTR2A agonist project, cell-based, luminescence, single concentration. shares compounds with HTR2A ag. U2OS OPRM1 beta-arrestin PathHunter; DMSO 0%, DAMGO 9.3 µM 100%. activation, % at 9.3 µM. 2,300 compounds, 5.3% hits. AID 624380, 2012;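 active means mean activation above the mean of DMSO-only wells plus 3 SD, cut at about 0.5% in these data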
Target sequence (P35372 whole entry, looked up): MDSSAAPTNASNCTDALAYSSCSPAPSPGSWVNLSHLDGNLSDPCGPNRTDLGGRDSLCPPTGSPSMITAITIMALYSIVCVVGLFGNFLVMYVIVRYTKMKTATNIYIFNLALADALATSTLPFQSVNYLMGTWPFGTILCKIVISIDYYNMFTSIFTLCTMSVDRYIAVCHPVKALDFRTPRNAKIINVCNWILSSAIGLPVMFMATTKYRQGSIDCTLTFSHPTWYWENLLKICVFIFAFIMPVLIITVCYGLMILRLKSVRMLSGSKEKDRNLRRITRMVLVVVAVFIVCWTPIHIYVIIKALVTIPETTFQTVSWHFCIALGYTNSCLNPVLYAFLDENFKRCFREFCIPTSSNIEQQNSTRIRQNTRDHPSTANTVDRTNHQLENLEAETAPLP
m5-HT2A ag conf = mouse HTR2A agonists, beta-arrestin recruitment, confirmation, cell-based, luminescence, CHO-K1 PathHunter, triplicate; shares compounds with HTR2A ag; DMSO 0%, 30 µM serotonin 100%; activation, % at 7.6 µM; 2,300 compounds, 19% hits; AID 624381, 2012;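 active means mean activation across triplicates above the hit threshold derived in the original primary screen, cut at about 15% in these data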
* marks the source's active call; other numbers are inactive results; . = no result given. Only some compounds are listed: those with a hit (about 2.4% of all), similar ones and a draw of the others.

SMILES	SR-BI HDL uptake	Calb FLC	Insulin prom up	beta cell repl	HTR2A ag	SR-BI uptake up	OPRM1 ag	m5-HT2A ag conf
CN1CCc2c(sc(/N=C/c3cc(Cl)ccc3O)c2C#N)C1	.	-8	0.33	2	19*	.	-1	65*
O=C(Nc1ccc(Br)cn1)c1ccc(COc2c(F)c(F)cc(F)c2F)o1	-11	.	.	-5	-1	11	.	.
O=C(Nc1ccc(-c2csc(Nc3ccc(Cl)cc3)n2)cc1)c1cccc(C(F)(F)F)c1	.	2	-1.7	-7	.	.	.	.
CN(CC(=O)Nc1ccc(F)cc1)C(=O)CN1C(=O)NC2(CCCC2)C1=O	-27	.	.	2	20*	27	-1	-4
N#C/C(C(N)=O)=C1/SC=C(c2ccccc2)N1c1ccccc1	.	2	0.15	4	-4	.	.	.
COc1ccc(NC(=O)C2CCCN2S(=O)(=O)c2ccc3c(c2)C(C)(C)C(=O)N3C)cc1 (stereo not given)	.	.	.	.	34*	.	0	-3
CCCCn1c(N)c(N(CCOC)C(=O)c2cc3c(s2)CCC(C)C3)c(=O)[nH]c1=O (stereo not given)	-16	-7	.	2	15*	16	-1	-1
C[C@@H]1CCCCO[C@@H](CN(C)S(=O)(=O)c2cn(C)cn2)[C@@H](C)CN([C@H](C)CO)C(=O)c2cc(N(C)C)ccc2O1	.	.	.	.	6	.	.	.
CSc1ccc(/C=C/C(=O)OCC(=O)N2CCN(S(=O)(=O)c3ccc(C)cc3C)CC2)cc1	15	.	.	-4	24*	-15	0	-2
O=C(Nc1cccc([N+](=O)[O-])c1)c1ccc([N+](=O)[O-])o1	.	.	.	.	-5	.	.	.
C=C(C)c1cccc(C(C)(C)NC(=O)Nc2ccc(OC)cc2)c1	5	-6	-0.59	0	17*	-5	0	0
CCOC(=O)Nc1cc(C(=O)OCC)c(C)nc1C	-10	-5	0.87	1	2	10	.	.
CSc1ncccc1C(=O)Nc1cccc(S(=O)(=O)N2CCCCC2)c1	14	.	.	-3	-2	-14	.	.
CCCn1c(=O)c2[nH]c(-c3ccc(OCC(=O)Nc4ccc(C#N)cc4)cc3)nc2n(CCC)c1=O	-20	.	.	-1	16*	20	0	-4
COc1ccc(-c2csc(Cc3nnc4n3CCCCC4)n2)cc1OC	.	-2	-0.08	-2	15*	.	-1	0
O=C(NC1(C(F)(F)F)NC(=O)N(c2ccc(F)cc2)C1=O)c1cccs1 (stereo not given)	-8	5	.	-2	18*	8	0	-4
COc1ccccc1N1CCN(C(=O)c2cccc(NC3=NC4CS(=O)(=O)CC4S3)c2)CC1 (stereo not given)	-12	-1	.	-2	24*	12	-1	-3
CS(=O)(=O)c1ccc2nc(NC(=O)c3ccco3)sc2c1	-6	16	0.41	-2	-2	6	.	.
O=C(CN1C(=O)NC2(CCCC2)C1=O)OCc1c(F)cccc1Cl	6	-6	.	2	17*	-6	-1	-1
Cc1cccc(C)c1NC(=O)c1nc(S(=O)(=O)Cc2ccccc2)ncc1Cl	-1	-5	.	-7	-9	1	.	.
Cc1ccc(C(=O)COc2nc(C)cc(C)c2C#N)cc1	1	-19	-0.24	1	6	-1	.	.
CCN(CC(=O)Nc1ccccc1C(F)(F)F)C(=O)CN1C(=O)NC2(CCCCC2)C1=O	5	1	.	-2	17*	-5	-1	-4
CC1(Cc2cc(Cl)ccc2C(F)(F)F)C(=O)Nc2cc(C(F)(F)F)ccc21 (stereo not given)	.	.	.	.	15*	.	0	2
